Sampled rows, rich in hits. Any-hit rate of the full collection: about 1.1%.
FXIIa inh 1536: human FXIIa protease inhibitors, primary screen, biochemical, 1536-well; Coagulation factor XII (Homo sapiens), P00748; purified FXIIa, Boc-QGR-AMC fluorogenic substrate, 2 h; inhibition, % at 5 µM; 0.3% of 220,000 active; AID 800, 2007; in the data active = inhibition above about 40%;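 note: 0% = enzyme with no compound and 100% = blank without enzyme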
Furin inhibitor: human furin inhibitors, primary screen, biochemical, fluorescence intensity. purified furin, fluorogenic substrate cleavage. inhibition, % at 20 µM or 30 µM. 0.061% of 220,000 active; in the data active = inhibition above about 25%
Thrombin inh: human alpha-thrombin inhibitors, primary screen, counter-screen for coagulation protease inhibitor project, biochemical, 1536-well, fluorogenic AMC substrate; inhibition, % at 5 µM; AID 1046, 2008; Boc-VPR-AMC fluorogenic substrate cleavage; 0.26% of 220,000 active;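 active = inhibition at or above 40%; inactive = inhibition below 40%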;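 note: 0% = enzyme with no compound and 100% = wells without enzyme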
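System – human alpha-thrombin · Medium – pH 7.5 Tris (50 mM) with NaCl 150 mM, Tween 20 0.05% · Compound – single-point dosing at 5 µM, 0.2% DMSO · Incubation – enzyme reaction carried out at room temperature · Technique – fluorescence of released AMC, ex 355 nm, em 460 nm · Read-out basis – % inhibition of thrombin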
KLK5 inh: human KLK5 protease inhibitors, primary screen, biochemical, 1536-well; 0.59% of 210,000 active; AID 873, 2007; inhibition, % at 5 µM; recombinant hK5, fluorogenic AMC substrate cleavage; Kallikrein-5 (Homo sapiens), Q9Y337;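 active = inhibition of 40% or more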;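 note: 0% = enzyme controls without compound and 100% = no-enzyme blanks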
FXIa inh 1536: human FXIa protease inhibitors, primary screen, biochemical, 1536-well; Coagulation factor XI (Homo sapiens), P03951; 0.14% of 220,000 active; AID 798, 2007; inhibition, % at 5 µM; purified FXIa, Boc-Glu-Ala-Arg-AMC fluorogenic substrate;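 active = inhibition of at least 40%; inactive = inhibition below 40%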;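 note: fluorescence of freed AMC excited at 355 nm; 0% = enzyme without compound and 100% = no enzyme blank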
Target sequence (P03951 19-387 limits assumed): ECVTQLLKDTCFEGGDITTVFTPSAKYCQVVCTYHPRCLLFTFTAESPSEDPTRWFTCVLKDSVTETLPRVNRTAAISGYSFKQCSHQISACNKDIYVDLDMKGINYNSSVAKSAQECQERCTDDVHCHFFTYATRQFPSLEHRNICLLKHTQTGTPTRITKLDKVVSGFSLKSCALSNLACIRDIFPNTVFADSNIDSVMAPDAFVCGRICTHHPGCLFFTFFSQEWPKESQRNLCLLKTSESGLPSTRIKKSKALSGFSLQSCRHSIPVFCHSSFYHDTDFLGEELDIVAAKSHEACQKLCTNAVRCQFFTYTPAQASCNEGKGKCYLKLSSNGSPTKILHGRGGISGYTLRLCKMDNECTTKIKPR
Target sequence (P03951 388-625 limits assumed): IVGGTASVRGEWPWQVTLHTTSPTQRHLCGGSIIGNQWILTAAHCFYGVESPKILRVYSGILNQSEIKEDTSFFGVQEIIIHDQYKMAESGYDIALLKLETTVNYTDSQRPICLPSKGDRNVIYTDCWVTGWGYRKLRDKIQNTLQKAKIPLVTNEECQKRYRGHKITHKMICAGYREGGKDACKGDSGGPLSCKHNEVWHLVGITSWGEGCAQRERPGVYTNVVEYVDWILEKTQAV
An asterisk follows results filed as active; x = no result shown.

SMILES	FXIIa inh 1536	Furin inhibitor	Thrombin inh	KLK5 inh	FXIa inh 1536
CN1CCN(c2ccc(CNS(=O)(=O)Cc3ccc(Cl)cc3)cc2)CC1	61.0*	-4.2	31.2	17.7	32.5
CC(C)Cc1cc(C(=O)NCc2cccs2)no1	7.7	-17.1	21.3	54.7*	7.8
O=C1CC(N2CCC(c3nc4ccccc4o3)CC2)C(=O)N1c1ccc(Cl)c(C(F)(F)F)c1 (stereo not given)	-7.7	-15.3	-3.8	-21.2	41.9*
C=CCN1C(=O)/C(=c2\sc3nc(=O)c(Cc4ccccc4Cl)nn3c2=O)c2ccccc21	9.4	-12.0	-1.2	1.2	2.1
Cc1ccc([N+](=O)[O-])cc1N/C=C1\CCCCC1=O	17.3	-11.3	2.9	-17.9	-2.0
Cc1ccc(N(Cc2ccccc2F)S(C)(=O)=O)cc1C	-9.3	-18.5	-8.6	-23.7	-10.2
CC1(C)C2CC=C(/C=N/NC(=S)Nc3cccnc3)C1C2 (stereo not given)	5.4	-15.0	-3.3	5.6	-1.0
CCCCOc1cccc(NC(=O)CSc2nncn2C)c1	16.3	4.0	3.7	-2.5	9.3
CC(OC(=O)c1cc(=O)[nH]c2ccccc12)C(=O)c1ccccc1 (stereo not given)	3.4	-13.2	2.6	-1.9	-1.6
Cc1nc(=O)c(-c2ccccc2)c(C)n1CC1CCCO1 (stereo not given)	5.3	-9.6	14.8	74.0*	0.2
Cn1c(N)c(C#N)c2c(c1=S)COC(C)(C)C2	11.6	-8.1	-11.2	-12.1	0.1
CCN(c1ccccc1)S(=O)(=O)c1ccc(C(=O)Oc2ccc(C(C)=O)cc2)cc1	0.0	-11.6	-9.7	-28.2	-4.6
CC(C)(CO)NC(=S)NCc1ccco1	7.0	-5.1	-2.6	100.3*	0.7
CCOC(=O)c1nnc(-c2cccs2)nc1NC(C)C	1.5	-13.4	3.9	114.7*	-0.2
COCCn1c(C)cc(C(=O)COC(=O)c2ccc[nH]c2=O)c1C	1.5	-2.8	-12.4	-18.5	0.4
Oc1ccc(/C=N/N(Cc2ccccc2)c2ccccc2)c(O)c1O	26.6	-0.4	28.0	127.5*	29.0
CCc1ccc(NC(=O)N(C2CCC(C)CC2)C2CCN(C(C)=O)CC2)cc1 (stereo not given)	6.5	-16.9	-6.0	11.4	-2.8
C#CCOCCOCCOCCNc1nc(N2CCN(C(=O)Cn3cc(CC(C)O)nn3)CC2)nc(N2CCN(C(=O)[C@H](C)n3cc(CCCN=C(N)N)nn3)CC2)n1 (stereo not given in full)	9.3	-18.6	40.1*	-6.7	2.5
O=C(NC(Cc1c[nH]c2ccccc12)c1nnc2n1CCCCC2)c1ccc(Cl)cc1 (stereo not given)	23.4	-16.7	14.0	47.6*	-0.6
N[C@@H](Cc1ccc(O)cc1)c1nnc([C@H](CO)NC(=O)C2CCNCC2)o1	8.4	-20.3	-3.9	-2.0	-2.1
O=S(=O)(NCCSc1ccccc1)c1cccs1	6.6	-4.2	23.0	33.4	8.1
CCCOc1ccc(-c2nc(C#N)c(N3CCN(CC)CC3)o2)cc1	3.6	-8.8	-5.6	-0.8	0.5
O=C(NCCN1CCOCC1)c1cc(-c2ccc(Cl)cc2)on1	17.2	-26.9	2.5	5.2	-0.9
NC(=O)c1c(NC(=O)C2c3ccccc3Oc3ccccc32)sc2c1CCCCC2	10.2	-11.9	-7.8	-38.6	1.2
O=C(Nc1cccc(Cl)c1)c1cnn2cccnc12	19.7	-10.6	24.0	24.0	18.8
SMILES	FXIIa inh 1536	Furin inhibitor	Thrombin inh	KLK5 inh	FXIa inh 1536
CC(C)(C)c1csc(Sc2ncccc2[N+](=O)[O-])n1	1.4	-6.6	-12.5	-11.2	-3.2
CC1CCCC(C)N1C(=O)COc1ccc(F)cc1 (stereo not given)	0.3	4.7	-1.4	5.0	-3.8
COc1cccc(-c2nnc(SCC(=O)Nc3ccc4c(c3)OCCO4)n2Cc2ccco2)c1	16.7	0.0	42.5*	46.9*	9.4
Nc1nc(CCl)nc(Nc2ccc3ccccc3c2)n1	17.9	1.8	1.1	61.4*	32.1
CCOC(=O)CSc1nnc(CNC(=O)c2ccc(S(=O)(=O)N3CCCC3)cc2)n1C	3.6	-7.7	48.2*	47.9*	3.0
O=C(O)CCCC(=O)N1N=C(c2ccccc2)CC1c1cccs1 (stereo not given)	25.1	-3.6	6.9	24.1	49.5*
CC(=O)NC(CCS(C)(=O)=O)C(=O)Nc1ccc(F)cc1Cl (stereo not given)	3.9	-17.6	0.2	-27.1	-2.6
CCOc1ccc(C(=O)NCC(=O)OC(C)C(=O)NCc2ccco2)cc1OCC (stereo not given)	6.5	-27.2	64.3*	55.2*	3.2
COc1ccc(/C=C/C(=O)NCC(=O)N/N=C(\C)Cc2ccccc2)cc1	9.8	-22.7	3.0	3.9	4.2

Source: PubChem (several laboratories)
